Assay results from ChEMBL document CHEMBL1914423, “New imidazo[2,1-b]thiazole derivatives: synthesis, in vitro anticancer evaluation, and in silico studies” (Eur J Med Chem, 2011).

Experiments:
Format in all cases: functional
[1] = test system: K562; test: Anticancer activity against human K562 cells after 48 hrs by SRB assay; conditions: K562, 48 h
How it was run: (§1)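 NCI five-dose screen. Cells in RPMI 1640 with 5% FBS and 2 mM L-glutamine, seeded at 5000–40,000 cells/well according to doubling time, then pre-incubated 24 h at 37 °C in 5% CO2. Drugs dissolved in DMSO, five concentrations by 10-fold or 1/2-log dilution. Cells fixed with TCA, SRB-stained, A515 read. IC50 solved from [(Ti−Tz)/(C−Tz)]×100 = 50.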

[2] = test system: MOLT-4; test: Anticancer activity against human MOLT4 cells after 48 hrs by SRB assay; conditions: MOLT-4, 48 h
[3] = test system: RPMI-8226; test: Anticancer activity against human RPMI8226 cells after 48 hrs by SRB assay; conditions: RPMI-8226, 48 h
[4] = test system: SR; test: Anticancer activity against human SR cells after 48 hrs by SRB assay
How it was run: (§2)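 NCI-60 five-dose mode: cells in RPMI 1640 with 5% FBS and 2 mM glutamine, plated at 5000–40,000 cells/well, and preincubated 24 h, with time-zero plates TCA-fixed. Drug given at five concentrations (10-fold or ½-log serial dilutions). Cold TCA fixation 60 min at 4 °C, SRB stain, Tris solubilization, A515. IC50 taken where [(Ti−Tz)/(C−Tz)]×100 = 50.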

[5] = test system: A549; test: Anticancer activity against human A549 cells after 48 hrs by SRB assay; conditions: A549, 48 h; how it was run: as §1
[6] = test system: EKVX; test: Anticancer activity against human EKVX cells after 48 hrs by SRB assay; how it was run: as §1
[7] = test system: NCI-H226; test: Anticancer activity against human NCI-H226 cells after 48 hrs by SRB assay; conditions: NCI-H226, 48 h
[8] = test system: NCI-H23; test: Anticancer activity against human NCI-H23 cells after 48 hrs by SRB assay; conditions: NCI-H23, 48 h
[9] = test system: HCC 2998; test: Anticancer activity against human HCC2998 cells after 48 hrs by SRB assay; conditions: HCC 2998, 48 h; how it was run: as §1
[10] = test system: SW-620; test: Anticancer activity against human SW620 cells after 48 hrs by SRB assay; conditions: SW-620, 48 h; how it was run: as §2
[11] = test system: SF-268; test: Anticancer activity against human SF268 cells after 48 hrs by SRB assay; conditions: SF-268, 48 h
[12] = test system: SF-539; test: Anticancer activity against human SF539 cells after 48 hrs by SRB assay; conditions: SF-539, 48 h
[13] = test system: SNB-19; test: Anticancer activity against human SNB19 cells after 48 hrs by SRB assay; conditions: SNB-19, 48 h
[14] = test system: SNB-75; test: Anticancer activity against human SNB75 cells after 48 hrs by SRB assay; conditions: SNB-75, 48 h
[15] = test system: LOX IMVI; test: Anticancer activity against human LOXIMVI cells after 48 hrs by SRB assay; how it was run: as §1
[16] = test system: SK-MEL-5; test: Anticancer activity against human SK-MEL-5 cells after 48 hrs by SRB assay; conditions: SK-MEL-5, 48 h
[17] = test system: UACC-257; test: Anticancer activity against human UACC257 cells after 48 hrs by SRB assay; conditions: UACC-257, 48 h; how it was run: as §2
[18] = test system: IGROV-1; test: Anticancer activity against human IGROV1 cells after 48 hrs by SRB assay; conditions: IGROV-1, 48 h; how it was run: as §1
[19] = test system: OVCAR-4; test: Anticancer activity against human OVCAR4 cells after 48 hrs by SRB assay; conditions: OVCAR-4, 48 h
[20] = test system: OVCAR-5; test: Anticancer activity against human OVCAR5 cells after 48 hrs by SRB assay; conditions: OVCAR-5, 48 h
[21] = test system: OVCAR-8; test: Anticancer activity against human OVCAR8 cells after 48 hrs by SRB assay; conditions: OVCAR-8, 48 h
[22] = test system: A498; test: Anticancer activity against human A498 cells after 48 hrs by SRB assay; conditions: A498, 48 h; how it was run: as §1
[23] = test system: RXF 393; test: Anticancer activity against human RXF393 cells after 48 hrs by SRB assay; conditions: RXF 393, 48 h
[24] = test system: TK-10; test: Anticancer activity against human TK10 cells after 48 hrs by SRB assay; conditions: TK-10, 48 h; how it was run: as §2
[25] = test system: UO-31; test: Anticancer activity against human UO31 cells after 48 hrs by SRB assay; conditions: UO-31, 48 h; how it was run: as §2
[26] = test system: PC-3; test: Anticancer activity against human PC3 cells after 48 hrs by SRB assay; conditions: PC-3, 48 h
[27] = test system: DU-145; test: Anticancer activity against human DU145 cells after 48 hrs by SRB assay; conditions: DU-145, 48 h; how it was run: as §1
[28] = test system: MCF7; test: Anticancer activity against human MCF7 cells after 48 hrs by SRB assay; conditions: MCF7, 48 h; how it was run: as §1
[29] = test system: MDA-MB-468; test: Anticancer activity against human MDA-MB-468 cells after 48 hrs by SRB assay; conditions: MDA-MB-468, 48 h
[30] = read-out: LC50 (the source's name)

SMILES: O=C(NCCNc1nccc(-c2c(-c3cccc(O)c3)nc3sccn23)n1)Nc1cccc(C(F)(F)F)c1
- GI50 [1]: 3.42 µM
- TGI [1]: 57.1 µM
- CC50 [1, 30]: > 100 µM
- GI50 [2]: 3.6 µM
- TGI [2]: 14.6 µM
- CC50 [2, 30]: > 100 µM
- GI50 [3]: 2.52 µM
- LC50 [3]: > 100 µM
- TGI [3]: 5.46 µM
- GI50 [4]: 6.08 µM
- TGI [4]: 40 µM
- CC50 [4, 30]: > 100 µM
- GI50 [5]: 2.98 µM
- LC50 (concentration giving 50% net tumour cell kill) [5]: > 100 µM
- TGI [5]: 8.44 µM
- GI50 [6]: 4.16 µM
- LC50 [6]: > 100 µM
- TGI [6]: 36.6 µM
- GI50 [7]: 9.99 µM
- LC50 (concentration killing 50% of tumour cells) [7]: 81 µM
- TGI [7]: 28.5 µM
- GI50 [8]: 4.62 µM
- LC50 (50% lethal concentration) [8]: > 100 µM
- TGI [8]: 32.5 µM
- GI50 [9]: 2.68 µM
- TGI [9]: 5.77 µM
- CC50 [9, 30]: 74.9 µM
- GI50 [10]: 3.84 µM
- TGI [10]: 13.4 µM
- CC50 [10, 30]: 64.5 µM
- GI50 [11]: 3.45 µM
- TGI [11]: 14.6 µM
- CC50 [11, 30]: > 100 µM
- GI50 [12]: 13.1 µM
- TGI [12]: 36.9 µM
- CC50 [12, 30]: > 100 µM
- GI50 [13]: 5.08 µM
- TGI [13]: 36.2 µM
- CC50 [13, 30]: > 100 µM
- GI50 [14]: 2.5 µM
- TGI [14]: 12.7 µM
- CC50 [14, 30]: 62.5 µM
- GI50 [15]: 4.05 µM
- TGI [15]: 26.2 µM
- CC50 [15, 30]: > 100 µM
- GI50 [16]: 2.62 µM
- TGI [16]: 8.43 µM
- CC50 [16, 30]: 28.9 µM
- GI50 [17]: 2.51 µM
- TGI [17]: 6.94 µM
- CC50 [17, 30]: 59.8 µM
- GI50 [18]: 3.48 µM
- TGI [18]: 13.1 µM
- CC50 [18, 30]: 93.4 µM
- GI50 [19]: 3.97 µM
- TGI [19]: 14.2 µM
- CC50 [19, 30]: 39.7 µM
- GI50 [20]: 16.3 µM
- TGI [20]: 65.3 µM
- CC50 [20, 30]: > 100 µM
- GI50 [21]: 3.56 µM
- TGI [21]: 11 µM
- CC50 [21, 30]: 37.6 µM
- GI50 [22]: 7.33 µM
- TGI [22]: 32.6 µM
- CC50 [22, 30]: > 100 µM
- GI50 [23]: 2.41 µM
- TGI [23]: 5.1 µM
- CC50 [23, 30]: 12.9 µM
- GI50 [24]: 3.66 µM
- TGI [24]: 11.1 µM
- CC50 [24, 30]: 94.5 µM
- GI50 [25]: 3.25 µM
- TGI [25]: 16.8 µM
- CC50 [25, 30]: 98.1 µM
- GI50 [26]: 2.94 µM
- TGI [26]: 12.6 µM
- CC50 [26, 30]: > 100 µM
- GI50 [27]: 5.37 µM
- TGI [27]: 30 µM
- CC50 [27, 30]: > 100 µM
- GI50 [28]: 3.57 µM
- TGI [28]: 16 µM
- CC50 [28, 30]: 78.1 µM
- GI50 [29]: 1.67 µM
- TGI [29]: 3.33 µM
- CC50 [29, 30]: 6.67 µM
